Activity calls are given as the source filed them. The rule behind the calls is not given here.
How the values were obtained:
PC-3 [1] = assay: Induction of cell cycle arrest in human PC3 assessed as accumulation of cells at S-phase at 10 uM after 48 hrs by propidium iodide staining-based FACS analysis (reference value: 23.9 +/- 1.1%); assay type: functional
PC-3 [2] = assay: Cytotoxicity against human PC3 cells at 4 uM after 72 hrs by XTT assay; assay type: functional, cell-based; conditions: PC-3, 72 h
PC-3 [3] = assay: Antitumor activity against human PC3 cells xenografted in chicken chorioallantoic membrane assessed as inhibition of cell proliferation treated topically QD for 4 days by immunohistochemical analysis; assay type: functional, cell-based
Method in brief: (§1)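 0.7× 10^6 log-phase PC-3 cells in 20 μL medium/matrigel (1:1) grafted onto chicken CAM; from day 1, topical 20 μL compound or solvent once daily for 4 days. Xenografts fixed, paraffin-embedded, immunostained for Ki-67 with hematoxylin counterstain; staining quantified by image analysis; n = 3–6.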

PC-3 [4] = assay: Induction of apoptosis in human PC3 cells assessed as increase in phosphatidylserine expression on outer cell membrane leaflet at 3 to 30 uM by annexin V-FITC and propidium iodine staining-based by flow cytometric analysis; assay type: functional; conditions: TDE = time-dependent effect
Method in brief: (§2)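 PC-3 cells exposed 48 and 72 h, adherent cells detached with citric saline, stained with FITC-annexin V and propidium iodide, analysed by flow cytometry for annexin V+ cells. Means ± SEM of three experiments, Newman-Keuls test.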

PC-3 [5] = assay: Antitumor activity against human PC3 cells xenografted in chicken chorioallantoic membrane assessed as inhibition of tumor angiogenesis treated topically QD for 4 days using desmin staining by immunohistochemical analysis; assay type: functional, cell-based
Method in brief: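 PC-3 cells (0.7× 10^6 in 20 μL medium/matrigel 1:1) grafted onto chicken CAM, dosed topically with 20 μL compound or solvent once daily for 4 days from day 1. Paraffin sections immunostained for desmin as angiogenesis marker, hematoxylin counterstain; staining quantified by image analysis; n = 3–6.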

PC-3 [6] = assay: Cytotoxicity against human PC3 cells at 30 uM after 48 hrs by XTT assay; assay type: functional, cell-based; conditions: PC-3, 48 h
PC-3 [7] = assay: Induction of cell cycle arrest in human PC3 assessed as accumulation of cells at G0/G1-phase at 10 uM after 24 hrs by propidium iodide staining-based FACS analysis (reference value: 58.7 +/- 1.4%); assay type: functional
PC-3 [8] = assay: Induction of cell cycle arrest in human PC3 assessed as accumulation of cells at S-phase at 10 uM after 24 hrs by propidium iodide staining-based FACS analysis (reference value: 22.4 +/- 1.3%); assay type: functional
PC-3 [9] = assay: Induction of cell cycle arrest in human PC3 cells assessed as decrease in cyclin E expression at 3 to 10 uM after 48 hrs by Western blot analysis; assay type: functional, cell-based
Method in brief: (§3)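 PC-3 whole-cell lysates at equal protein separated by SDS-PAGE and immunoblotted for cyclin D1 (24 h treatment) or cyclin E and p21Waf1/Cip1 (48 h treatment); actin as loading control; three independent repeats.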

PC-3 [10] = assay: Cytotoxicity against human PC3 cells after at 30 uM after 48 to 72 hrs by XTT assay; assay type: functional, cell-based
PC-3 [11] = assay: Induction of cell cycle arrest in human PC3 assessed as accumulation of cells at G2/M-phase at 10 uM after 24 hrs by propidium iodide staining-based FACS analysis (reference value: 18.9 +/- 0.3%); assay type: functional
PC-3 [12] = assay: Antiproliferative activity against human PC3 cells assessed as reduction in colony formation after 21 days using crystal violet staining by anchorage-independent soft agar assay; assay type: functional, cell-based
Method in brief: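 PC-3 cells (Ham's F12-K, 10% FCS) seeded at 1000 cells/cm2 in 0.35% agar with 10 μM compound or solvent; colonies grown 21 days, fixed and stained with crystal violet.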

PC-3 [13] = assay: Induction of cell cycle arrest in human PC3 cells assessed as change in p21WAF1/Cip1 level at 3 to 10 uM after 48 hrs by Western blot analysis; assay type: functional, cell-based; method in brief: as §3
PC-3 [14] = assay: Antitumor activity against human PC3 cells xenografted in chicken chorioallantoic membrane assessed as decrease in tumor size treated topically QD for 4 days by immunohistochemical analysis; assay type: functional, cell-based; method in brief: as §1
PC-3 [15] = assay: Induction of cell cycle arrest in human PC3 cells assessed as decrease in cyclin D1 expression at 3 to 10 uM after 24 hrs by Western blot analysis; assay type: functional, cell-based; method in brief: as §3
PC-3 [16] = assay: Induction of apoptosis in human PC3 cells assessed as DNA fragmentation at 10 uM after 72 hrs by SDS-PAGE analysis; assay type: functional, cell-based; conditions: in the assay text read “agarose gel electrophoresis” for “SDS-PAGE analysis”
Method in brief: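 PC-3 cells cultured with compound or solvent for 72 h; floating cells lysed in buffer of 100 mM Tris-HCl pH 8.0, 2 mM EDTA, 0.8% SDS, RNase A and proteinase K; DNA ladder resolved on 1.5% agarose gel.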

PC-3 [17] = assay: Cytotoxicity against human PC3 cells assessed as cell death at 3 to 30 uM after 48 hrs by LDH-release assay in presence of 10 uM of pan-caspase inhibitor z-VAD-fmk
PC-3 [18] = assay: Induction of apoptosis in human PC3 cells assessed as increase in phosphatidylserine expression on outer cell membrane leaflet after 48 to 72 hrs by annexin V-FITC and propidium iodine staining-based by flow cytometric analysis; assay type: functional; method in brief: as §2
[19] = Cytotoxicity against human RWPE1 cells at 1 to 30 uM after 48 hrs by XTT assay; assay type: cell-based; conditions: rwpe-1, 48 h
Method in brief: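 Normal prostate epithelial RWPE-1 cells (HPV18-immortalized) grown in keratinocyte serum-free medium, 3–5 × 10^3 cells/well, treated 48 h; viability by XTT reduction (final 125 μM XTT, 25 μM phenazine methosulfate, 4 h), A450. Means ± SEM of 3–5 experiments in triplicate.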

PC-3 [20] = assay: Induction of cell cycle arrest in human PC3 assessed as accumulation of cells at G0/G1-phase at 10 uM after 48 hrs by propidium iodide staining-based FACS analysis (reference value: 58.8 +/- 2.2%); assay type: functional
PC-3 [21] = assay: Cytotoxicity against human PC3 cells at 10 '-5 to 10 uM after 72 hrs by XTT assay; assay type: functional, cell-based
PC-3 [22] = assay: Induction of cell cycle arrest in human PC3 assessed as accumulation of cells at G2/M-phase at 10 uM after 48 hrs by propidium iodide staining-based FACS analysis (reference value: 17.3 +/- 1.2%); assay type: functional
PC-3 [23] = assay: Induction of apoptosis in human PC3 cells assessed as increase in phosphatidylserine expression on outer cell membrane leaflet at 10 uM by annexin V-FITC and propidium iodine staining-based by flow cytometric analysis; assay type: functional; conditions: TDE = time-dependent effect; method in brief: as §2
PC-3 [24] = assay: Cytotoxicity against human PC3 cells after at 10 uM after 72 hrs by XTT assay; assay type: functional, cell-based
PC-3 [25] = assay: Induction of cell cycle arrest in human PC3 assessed as accumulation of cells at G2/M-phase at 10 nM after 48 hrs by propidium iodide staining-based FACS analysis; assay type: functional
Method in brief: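 Positive-control treatment of PC-3 cells, then trypsinization, 70% ethanol fixation, propidium iodide DNA staining with 40 μg/mL RNase A, flow cytometric DNA content and modelled phase distribution.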

**Q.** What does the source list for CC(C)=CCC/C(C)=C/CC/C(C)=C/CC[C@@H]1[C@@]2(C)CC[C@H](O)C(C)(C)[C@@H]2CC[C@@]1(C)O?
**A.** Activity (PC-3 [1]): 9.3%; IC50 (PC-3 [2]): 4 µM; Activity (PC-3 [3]): Dose-dependent effect; Activity (PC-3 [4]): tde; Activity (PC-3 [5]): Dose-dependent effect; IC50 (PC-3 [6]): 30 µM; Activity (PC-3 [7]): 75.4%; Activity (PC-3 [8]): 5.6%; Activity (PC-3 [9]): Active; Activity (PC-3 [10]): Active; Activity (PC-3 [11]): 18.9%; Activity (PC-3 [12]): Dose-dependent effect; Activity (PC-3 [13]): inactive; Activity (PC-3 [14]): Dose-dependent effect; Activity (PC-3 [15]): Active; Activity (PC-3 [16]): Active; Activity (PC-3 [17]): inactive; Activity (PC-3 [18]): Dose-dependent effect; Activity [19]: Non-toxic; Activity (PC-3 [20]): 74.2%; Activity (PC-3 [21]): Active; Activity (PC-3 [22]): 17.3%

**Q.** For CC(=O)O[C@@]12CO[C@@H]1C[C@H](O)[C@@]1(C)C(=O)[C@H](O)C3=C(C)[C@@H](OC(=O)[C@H](O)[C@@H](NC(=O)OC(C)(C)C)c4ccccc4)C[C@@](O)([C@@H](OC(=O)c4ccccc4)[C@H]21)C3(C)C, which Activity (PC-3 [23]) is on record?
**A.** tde

**Q.** And the Activity (PC-3 [24])?
**A.** inactive

**Q.** And the Activity (PC-3 [25])?
**A.** Active

**Q.** What about the Activity (PC-3 [21]) of the same compound?
**A.** Active

Source: ChEMBL document CHEMBL1914312, “(8R)-3β,8-dihydroxypolypoda-13E,17E,21-triene induces cell cycle arrest and apoptosis in treatment-resistant prostate cancer cells” (J Nat Prod, 2011)
